The test system of data set [1] is HT-29. Nature of the data set: Cytotoxicity against human HT-29 cells. It is filed as functional.
For data set [2], the system named is Artemia. The experiment in a line: (§1) Toxicity in brine shrimp. The class given is organism-based. The settings on record: in vivo. The gist of the method: (§2)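 Lethality read-out in brine shrimp larvae (BST), used routinely to screen extracts, fractions and isolated compounds.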
The subject of data set [3] is A549. The experiment in a line: Cytotoxicity against human A549 cells. It is filed as functional. The settings on record: for EC50: Homo sapiens, A549, read-out: ED50 (the source's name).
The subject of data set [4] is MCF7. Nature of the data set: Cytotoxicity against human MCF7 cells. It is filed as functional. The settings on record: for EC50: Homo sapiens, MCF7, read-out: ED50 (the source's name).
Data set [5] in a line: as §1. The class given is organism-based. The settings on record: artemia, in vivo. The gist of the method:
as §2

≈ marks a conversion by molar mass, not a printed value.

Here are results for five molecules from ChEMBL document CHEMBL1148166, “30-, 31-, and 32-hydroxybullatacinones: bioactive terminally hydroxylated annonaceous acetogenins from Annona bullata” (J Nat Prod, 1993).

With `CCCCC(O)CCCCC[C@H](O)[C@H]1CC[C@H]([C@H]2CC[C@H]([C@H](O)CCCCCCCCCCC3CC(CC(C)=O)C(=O)O3)O2)O1` (mixture of isomers), the ED50 in data set [1] is listed as <1 ×10⁻¹² ug/ml; in data set [3], 1.66 ×10⁻⁹ ug/ml. The same molecule showed an LC50 in data set [2] of 4.05 ×10⁻² ug/ml. Besides, the EC50 in data set [4] worked out at 0.105 µg/mL.

Regarding `CCCC(O)CCCCCC[C@H](O)[C@H]1CC[C@H]([C@H]2CC[C@H]([C@H](O)CCCCCCCCCCC3CC(CC(C)=O)C(=O)O3)O2)O1` (mixture of isomers), the ED50 in data set [1] amounted to 1.09 ×10⁻¹² ug/ml; in data set [3], 3.29 ×10⁻¹¹ ug/ml; in data set [4], 7.63 ×10⁻⁴ ug/ml. The LC50 in data set [5] was 0.158 µg/mL.

`CCCCCCCCCC[C@H](O)[C@H]1CC[C@H]([C@H]2CC[C@H]([C@H](O)CCCCCCCCCCC3CC(CC(C)=O)C(=O)O3)O2)O1` (mixture of isomers) showed an ED50 in data set [1] of 1.19 ×10⁻⁶ ug/ml. Moreover, the LC50 in data set [5] amounted to 0.0054 µg/mL. Besides, the results for the EC50 in data set [3] and in data set [4] were 0.00218 µg/mL and 12.2 µg/mL, respectively.

On to `CCC(O)CCCCCCC[C@H](O)[C@H]1CC[C@H]([C@H]2CC[C@H]([C@H](O)CCCCCCCCCCC3CC(CC(C)=O)C(=O)O3)O2)O1` (mixture of isomers), for which the ED50 in data set [1] was <1 ×10⁻¹² ug/ml. The molecule also showed an LC50 in data set [2] of 4.67 ×10⁻² ug/ml. For the same molecule, the results for the EC50 in data set [3] and in data set [4] were 0.00125 µg/mL and 0.161 µg/mL, respectively.

As to `COc1cccc2c1C(=O)c1c(O)c3c(c(O)c1C2=O)C[C@@](O)(C(=O)CO)C[C@@H]3O[C@H]1C[C@H](N)[C@H](O)[C@H](C)O1` [DOXORUBICIN], the ED50 in data set [1] was found to be 3.32 ×10⁻⁴ ug/ml; in data set [3] it was 1.98 ×10⁻⁴ ug/ml. For the same molecule, in data set [4], the EC50 is 0.00202 µg/mL (≈ 3.72 nM).
